Series [1] in a line: Inhibition of human recombinant carbonic anhydrase 7 C183S/C217S mutant using carbon-dioxide as substrate preincubated for 10 mins prior to substrate addition by […]. The method, boiled down:
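Stopped-flow CO2 hydration by Khalifah's method: 0.2 mM phenol red read at 557 nm, 10 mM HEPES pH 7.5, 0.1 M Na2SO4, CO2 1.7–17 mM, initial rates over 10–100 s. Enzyme preincubated 10 min at room temperature with at least 7 inhibitor concentrations, from 10 mM DMSO-water stock diluted down to 1 nM. Triplicates; Ki by non-linear least-squares fitting.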
A general note: Flow cytometry measures light scatter and fluorescence of single cells or particles in a stream.

The nature of series [2]: Inhibition of human recombinant carbonic anhydrase 7 C183S/C217S mutant phosphatase activity using 4-nitrophenyl phosphate as substrate preincubated for 10 mins prior to substrate addition by […]. The method, boiled down: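 Phosphatase assay with 4-nitrophenyl phosphate at 0.08–5 mM, 25 °C, 4-nitrophenol release read at 405 nm. Buffer: 10 mM HEPES/10 mM Tris pH 7.4 with 0.1 M Na2SO4. Spontaneous hydrolysis subtracted.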

Series [3] can be described thus: Inhibition of human recombinant carbonic anhydrase 7 C183S/C217S mutant hydrolysis activity using 4-nitrophenyl acetate as substrate preincubated for 10 mins prior to substrate addition by […]. An outline of the steps: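 Esterase assay with 4-nitrophenyl acetate dissolved in acetonitrile (final MeCN 5%). Buffer: 10 mM HEPES/10 mM Tris pH 7.4 with 0.1 M Na2SO4; enzyme 0.10–5.0 µM. […] Spontaneous hydrolysis subtracted.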

The species entered for series [4] is Homo sapiens. The experiment in a line: Activity of human recombinant carbonic anhydrase 7 C183S/C217S mutant.
The species entered for series [5] is Homo sapiens. The experiment in a line: Ratio of Kcat to Km for human recombinant carbonic anhydrase 7 C183S/C217S mutant.
Substrate in series [6]: CC(=O)Oc1ccc([N+](=O)[O-])cc1
The experiment in a line: (§1) Activity of human recombinant carbonic anhydrase 3.

Substrate in series [7]: O=[N+]([O-])c1ccc(OP(=O)(O)O)cc1
The series is described as §1.

Substrate in series [8]: CC(=O)Oc1ccc([N+](=O)[O-])cc1
The experiment in a line: (§2) Ratio of Kcat to Km for human recombinant carbonic anhydrase 3.

Substrate in series [9]: O=[N+]([O-])c1ccc(OP(=O)(O)O)cc1
The series is described as §2.

Substrate in series [10]: O=[N+]([O-])c1ccc(OP(=O)(O)O)cc1
The experiment in a line: Ratio of Kcat to Km for human recombinant carbonic anhydrase 7.

Substrate in series [11]: CC(=O)Oc1ccc([N+](=O)[O-])cc1
The experiment in a line: (§3) Activity of S-glutathionylated form of human recombinant carbonic anhydrase 7.

Substrate in series [12]: O=[N+]([O-])c1ccc(OP(=O)(O)O)cc1
The series is described as §3.

Substrate in series [13]: CC(=O)Oc1ccc([N+](=O)[O-])cc1
The experiment in a line: (§4) Activity of human recombinant carbonic anhydrase 7.

Substrate in series [14]: O=[N+]([O-])c1ccc(OP(=O)(O)O)cc1
The description is as §4.

Substrate in series [15]: O=[N+]([O-])c1ccc(OP(=O)(O)O)cc1
The experiment in a line: Ratio of Kcat to Km for S-glutathionylated form of human recombinant carbonic anhydrase 7.

In the case of `CC(=O)Nc1nnc(S(N)(=O)=O)s1` [ACETAZOLAMIDE], the inhibition constant (Ki) (commonly a dissociation constant, usually derived from enzyme kinetics or from competition with a known ligand) in series [1] came out at 3 nM. Besides, the IC50 (commonly the concentration that gives 50% inhibition) in series [2] came to 2910 nM; in [3], 170 nM.

With `CC(=O)Oc1ccc([N+](=O)[O-])cc1`, in series [4], the Km – broadly, the concentration of substrate that gives half-maximal velocity – came out at 1060 µM.

Turning to `O=[N+]([O-])c1ccc(OP(=O)(O)O)cc1`, the kcat/Km in series [5] was 3.03 ×10⁴ /M/s. Besides, the Km in [4] was 2210 µM.

B1: Carbonic anhydrase 3 (Homo sapiens), P07451 (protein)
chain: MAKEWGYASHNGPDHWHELFPNAKGENQSPVELHTKDIRHDPSLQPWSVSYDGGSAKTILNNGKTCRVVFDDTYDRSMLRGGPLPGPYRLRQFHLHWGSSDDHGSEHTVDGVKYAAELHLVHWNPKYNTFKEALKQRDGIAVIGIFLKIGHENGEFQIFLDALDKIKTKGKEAPFTKFDPSCLFPACRDYWTYQGSFTTPPCEECIVWLLLKEPMTVSSDQMAKLRSLLSSAENEPPVPLVSNWRPPQPINNRVVRASFK
Turning to B1, the figures for the Km in series [6] and in [7] were 1230 µM and 1340 µM, respectively. Also, the results for the kcat/Km in series [8] and in series [9] were 139 M⁻¹ s⁻¹ and 45.3 M⁻¹ s⁻¹, respectively.

B2: Carbonic anhydrase 7 (Homo sapiens), P43166 (protein)
chain: MTGHHGWGYGQDDGPSHWHKLYPIAQGDRQSPINIISSQAVYSPSLQPLELSYEACMSLSITNNGHSVQVDFNDSDDRTVVTGGPLEGPYRLKQFHFHWGKKHDVGSEHTVDGKSFPSELHLVHWNAKKYSTFGEAASAPDGLAVVGVFLETGDEHPSMNRLTDALYMVRFKGTKAQFSCFNPKCLLPASRHYWTYPGSLTTPPLSESVTWIVLREPICISERQMGKFRSLLFTSEDDERIHMVNNFRPPQPLKGRVVKASFRA
For B2, the kcat/Km in series [10] is 2.89 ×10⁴ /M/s; in series [15] it was 3.04 ×10⁴ /M/s. Also, the Michaelis-Menten constant (Km) in series [11] was 500 µM; in series [12], 970 µM; in series [13] it was 750 µM; in [14], 1430 µM.

Values taken from ChEMBL document CHEMBL1949606, “Carbonic anhydrase VII is S-glutathionylated without loss of catalytic activity and affinity for sulfonamide inhibitors” (Bioorg Med Chem Lett, 2012).
